# System: THP-1
# Assay: Cytotoxicity against human PMA-differentaited THP1 cells after 24 hrs by MTT assay
# Format: cell-based
# Conditions: THP-1, 24 h
row,Structure (SMILES),IC50 [µM]
1,N[C@@H](Cc1ccccc1)C(=O)OCc1cn(-c2ccc(Cl)cc2)nn1,389
2,N[C@@H](Cc1c[nH]c2ccccc12)C(=O)OCc1cn(-c2ccc(F)cc2)nn1,352
3,Cc1ccc(-n2cc(COC(=O)[C@@H](N)Cc3c[nH]c4ccccc34)nn2)cc1,293
4,N[C@@H](Cc1ccccc1)C(=O)OCc1cn(-c2ccc([N+](=O)[O-])cc2)nn1,180
5,N[C@@H](Cc1ccccc1)C(=O)OCc1cn(-c2ccccc2)nn1,504
6,N[C@@H](Cc1c[nH]c2ccccc12)C(=O)OCc1cn(-c2ccc(Cl)cc2)nn1,317
7,N[C@@H](Cc1ccccc1)C(=O)OCc1cn(-c2ccc(F)cc2)nn1,196
8,Cc1ccc(-n2cc(COC(=O)[C@@H](N)Cc3ccccc3)nn2)cc1,292
9,COc1ccc(-n2cc(COC(=O)[C@@H](N)Cc3ccccc3)nn2)cc1,260
10,O=C(OCc1cn(-c2ccc([N+](=O)[O-])cc2)nn1)[C@@H]1CCCN1,344
11,O=C(OCc1cn(-c2ccc(F)cc2)nn1)[C@@H]1CCCN1,309
12,O=C(OCc1cn(-c2ccccc2)nn1)[C@@H]1CCCN1,780
13,O=C(OCc1cn(-c2ccc(Cl)cc2)nn1)[C@@H]1CCCN1,346
14,COc1ccc(-n2cc(COC(=O)[C@@H]3CCCN3)nn2)cc1,218
15,Cc1ccc(-n2cc(COC(=O)[C@@H]3CCCN3)nn2)cc1,421
16,N[C@@H](Cc1c[nH]c2ccccc12)C(=O)OCc1cn(-c2ccc([N+](=O)[O-])cc2)nn1,174
17,CCCCCCCCCCCCCCCCOP(=O)([O-])OCC[N+](C)(C)C [MILTEFOSINE],54.1
18,COc1ccc(-n2cc(COC(=O)[C@@H](N)Cc3c[nH]c4ccccc34)nn2)cc1,195
19,N[C@@H](Cc1c[nH]c2ccccc12)C(=O)OCc1cn(-c2ccccc2)nn1,191

# System: THP-1
# Assay: Cytotoxicity against human PMA-differentaited THP1 cells assessed as cell viability at 100 uM after 24 hrs by MTT assay
# Format: cell-based
# Conditions: thp-1, 24 h
row,Structure (SMILES),Activity
1,Cc1ccc(-n2cc(COC(=O)[C@@H](N)Cc3ccccc3)nn2)cc1,Non-Toxic
2,O=C(OCc1cn(-c2ccccc2)nn1)[C@@H]1CCCN1,Non-Toxic
3,COc1ccc(-n2cc(COC(=O)[C@@H](N)Cc3c[nH]c4ccccc34)nn2)cc1,Non-Toxic

# System: not listed separately
# Assay: Selectivity index, ratio of IC50 for human PMA-differentaited THP1 cells to IC50 for promastigote form of Leishmania donovani Dd8
# Format: toxicity
# Conditions: PMA-differentiated THP1 cells, read-out: Ratio IC50
# Outline: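 Ratio of IC50 against THP-1 macrophages (normal cells) to IC50 against L. donovani promastigotes.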
row,Structure (SMILES),selectivity ratio
1,N[C@@H](Cc1ccccc1)C(=O)OCc1cn(-c2ccc(Cl)cc2)nn1,2.94
2,N[C@@H](Cc1c[nH]c2ccccc12)C(=O)OCc1cn(-c2ccc(F)cc2)nn1,2.32
3,Cc1ccc(-n2cc(COC(=O)[C@@H](N)Cc3c[nH]c4ccccc34)nn2)cc1,2.95
4,N[C@@H](Cc1ccccc1)C(=O)OCc1cn(-c2ccc([N+](=O)[O-])cc2)nn1,1.05
5,N[C@@H](Cc1ccccc1)C(=O)OCc1cn(-c2ccccc2)nn1,3.09
6,N[C@@H](Cc1c[nH]c2ccccc12)C(=O)OCc1cn(-c2ccc(Cl)cc2)nn1,2.46
7,N[C@@H](Cc1ccccc1)C(=O)OCc1cn(-c2ccc(F)cc2)nn1,1.48
8,Cc1ccc(-n2cc(COC(=O)[C@@H](N)Cc3ccccc3)nn2)cc1,3.28
9,COc1ccc(-n2cc(COC(=O)[C@@H](N)Cc3ccccc3)nn2)cc1,1.8
10,O=C(OCc1cn(-c2ccc([N+](=O)[O-])cc2)nn1)[C@@H]1CCCN1,1.82
11,O=C(OCc1cn(-c2ccc(F)cc2)nn1)[C@@H]1CCCN1,2.54
12,O=C(OCc1cn(-c2ccccc2)nn1)[C@@H]1CCCN1,8.05
13,O=C(OCc1cn(-c2ccc(Cl)cc2)nn1)[C@@H]1CCCN1,2.2
14,COc1ccc(-n2cc(COC(=O)[C@@H]3CCCN3)nn2)cc1,2.11
15,Cc1ccc(-n2cc(COC(=O)[C@@H]3CCCN3)nn2)cc1,2.4
16,N[C@@H](Cc1c[nH]c2ccccc12)C(=O)OCc1cn(-c2ccc([N+](=O)[O-])cc2)nn1,1.47
17,CCCCCCCCCCCCCCCCOP(=O)([O-])OCC[N+](C)(C)C [MILTEFOSINE],1.99
18,COc1ccc(-n2cc(COC(=O)[C@@H](N)Cc3c[nH]c4ccccc34)nn2)cc1,2.06
19,N[C@@H](Cc1c[nH]c2ccccc12)C(=O)OCc1cn(-c2ccccc2)nn1,1.39

# System: Leishmania donovani
# Assay: Antileishmanial activity against Leishmania donovani Dd8 promastigote forms after 48 hrs by neubauer hemocytometer method
# Format: functional
# Conditions: not given
# Outline: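 Promastigotes of L. donovani Dd8 strain exposed 48 h to increasing concentrations of test agent; percent viability scored, IC50 derived.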
row,Structure (SMILES),Activity
1,Cc1ccc(-n2cc(COC(=O)[C@@H](N)Cc3ccccc3)nn2)cc1,Dose-dependent effect
2,O=C(OCc1cn(-c2ccccc2)nn1)[C@@H]1CCCN1,Dose-dependent effect
3,COc1ccc(-n2cc(COC(=O)[C@@H](N)Cc3c[nH]c4ccccc34)nn2)cc1,Dose-dependent effect

# Same assay, conditions: Dd8, 48 h
row,Structure (SMILES),IC50 [µM]
1,N[C@@H](Cc1ccccc1)C(=O)OCc1cn(-c2ccc(Cl)cc2)nn1,132
2,N[C@@H](Cc1ccccc1)C(=O)OCc1cn(-c2ccc([N+](=O)[O-])cc2)nn1,171
3,N[C@@H](Cc1ccccc1)C(=O)OCc1cn(-c2ccc(F)cc2)nn1,133
4,Cc1ccc(-n2cc(COC(=O)[C@@H]3CCCN3)nn2)cc1,175
5,N[C@@H](Cc1c[nH]c2ccccc12)C(=O)OCc1cn(-c2ccc([N+](=O)[O-])cc2)nn1,119
6,CCCCCCCCCCCCCCCCOP(=O)([O-])OCC[N+](C)(C)C [MILTEFOSINE],27.1
7,COc1ccc(-n2cc(COC(=O)[C@@H](N)Cc3c[nH]c4ccccc34)nn2)cc1,94.5
8,N[C@@H](Cc1c[nH]c2ccccc12)C(=O)OCc1cn(-c2ccccc2)nn1,138

# Continued by falling IC50, values first:
row,IC50 [µM],Structure (SMILES)
1,189,O=C(OCc1cn(-c2ccc([N+](=O)[O-])cc2)nn1)[C@@H]1CCCN1
2,163,N[C@@H](Cc1ccccc1)C(=O)OCc1cn(-c2ccccc2)nn1
3,157,O=C(OCc1cn(-c2ccc(Cl)cc2)nn1)[C@@H]1CCCN1
4,151,N[C@@H](Cc1c[nH]c2ccccc12)C(=O)OCc1cn(-c2ccc(F)cc2)nn1
5,144,COc1ccc(-n2cc(COC(=O)[C@@H](N)Cc3ccccc3)nn2)cc1
6,129,N[C@@H](Cc1c[nH]c2ccccc12)C(=O)OCc1cn(-c2ccc(Cl)cc2)nn1
7,122,O=C(OCc1cn(-c2ccc(F)cc2)nn1)[C@@H]1CCCN1
8,104,COc1ccc(-n2cc(COC(=O)[C@@H]3CCCN3)nn2)cc1
9,99.4,Cc1ccc(-n2cc(COC(=O)[C@@H](N)Cc3c[nH]c4ccccc34)nn2)cc1
10,96.9,O=C(OCc1cn(-c2ccccc2)nn1)[C@@H]1CCCN1
11,88.8,Cc1ccc(-n2cc(COC(=O)[C@@H](N)Cc3ccccc3)nn2)cc1
